In brackets after ≈: the same amount, converted by molar mass. Activity calls are given as the source filed them. The rule behind the calls is not given here.
System: not listed separately
Experiment: Kinetic solubility of the compound in PBS buffer at pH 7.4
Assay type: physicochemical
Conditions: read-out: Kinetic_solubility
In short: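 Kinetic solubility in PBS, pH 7.4, determined by chemiluminescent nitrogen detection (CLND) and by UV-Vis detection.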

SMILES	solubility kinetic [µM]
N#Cc1cc(NC(=O)Nc2nnc(-c3ccncc3)s2)ccc1-c1cn[nH]c1	10 (≈ 3.88 µg/mL)
O=C(Nc1ccc(F)c(C(F)(F)F)c1)Nc1nnc(-c2ccncc2)s1	1 (≈ 0.383 µg/mL)

Biological target: Bifunctional 3'-5' exonuclease/ATP-dependent helicase WRN (Homo sapiens, UniProt Q14191)
Experiment: Inhibition of WRN (unknown origin) by gel-based DNA unwinding assay
Conditions: not given

Bifunctional 3'-5' exonuclease/ATP-dependent helicase WRN, sequence (Q14191 whole entry): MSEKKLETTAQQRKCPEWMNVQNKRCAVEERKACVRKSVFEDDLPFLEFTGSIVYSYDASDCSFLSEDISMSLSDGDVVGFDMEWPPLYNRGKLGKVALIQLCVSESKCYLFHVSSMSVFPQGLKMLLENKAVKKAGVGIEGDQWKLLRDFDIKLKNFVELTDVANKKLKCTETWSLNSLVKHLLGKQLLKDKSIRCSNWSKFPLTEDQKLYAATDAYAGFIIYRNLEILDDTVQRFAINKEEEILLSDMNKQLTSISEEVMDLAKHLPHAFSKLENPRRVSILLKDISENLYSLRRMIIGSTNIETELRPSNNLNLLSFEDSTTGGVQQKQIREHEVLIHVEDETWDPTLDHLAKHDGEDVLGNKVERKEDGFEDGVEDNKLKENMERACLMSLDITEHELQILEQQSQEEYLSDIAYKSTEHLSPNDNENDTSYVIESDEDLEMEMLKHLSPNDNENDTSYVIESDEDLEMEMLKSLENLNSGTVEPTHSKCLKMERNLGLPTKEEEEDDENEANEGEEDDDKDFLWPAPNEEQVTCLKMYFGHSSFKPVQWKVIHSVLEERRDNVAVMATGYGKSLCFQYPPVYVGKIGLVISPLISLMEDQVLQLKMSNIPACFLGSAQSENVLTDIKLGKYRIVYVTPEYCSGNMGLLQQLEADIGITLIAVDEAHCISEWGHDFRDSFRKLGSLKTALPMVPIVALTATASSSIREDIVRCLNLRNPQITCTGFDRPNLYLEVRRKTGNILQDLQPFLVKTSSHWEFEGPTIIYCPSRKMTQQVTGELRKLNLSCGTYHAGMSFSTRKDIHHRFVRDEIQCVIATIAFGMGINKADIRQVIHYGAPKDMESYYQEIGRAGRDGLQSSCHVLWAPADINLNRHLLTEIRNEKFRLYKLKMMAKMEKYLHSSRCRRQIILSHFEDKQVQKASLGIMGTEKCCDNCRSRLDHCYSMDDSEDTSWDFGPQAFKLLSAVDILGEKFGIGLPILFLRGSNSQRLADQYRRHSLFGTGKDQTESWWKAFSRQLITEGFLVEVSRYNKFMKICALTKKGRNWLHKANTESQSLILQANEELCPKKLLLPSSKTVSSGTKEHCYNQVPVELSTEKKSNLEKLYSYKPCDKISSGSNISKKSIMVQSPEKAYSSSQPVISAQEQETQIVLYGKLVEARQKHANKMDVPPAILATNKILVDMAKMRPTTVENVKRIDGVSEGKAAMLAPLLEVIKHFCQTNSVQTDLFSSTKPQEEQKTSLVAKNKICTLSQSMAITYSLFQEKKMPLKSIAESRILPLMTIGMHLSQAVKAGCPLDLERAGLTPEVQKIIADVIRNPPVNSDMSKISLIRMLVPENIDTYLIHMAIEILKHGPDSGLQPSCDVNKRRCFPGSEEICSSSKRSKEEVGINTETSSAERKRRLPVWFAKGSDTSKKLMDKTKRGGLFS

SMILES	IC50 [µM]
N#Cc1cc(NC(=O)Nc2nnc(-c3ccncc3)s2)ccc1Br	1.1
O=C(Nc1ccc(Cl)c(Cl)c1)Nc1nnc(-c2ccncc2)s1	3.4
N#Cc1cc(NC(=O)Nc2nnc(-c3ccncc3)s2)ccc1-c1cn[nH]c1	7.1
N#Cc1cc(NC(=O)Nc2nnc(-c3ccncc3)s2)ccc1F	2.2
O=C(Nc1ccc(F)c(C(F)(F)F)c1)Nc1nnc(-c2ccncc2)s1	2.7
O=C(Nc1ccc(Br)c(Br)c1)Nc1nnc(-c2ccncc2)s1	2.9
N#Cc1cc(NC(=O)Nc2nnc(-c3ccncc3)s2)ccc1Cl	1.6

Biological target: T1, RecQ-like DNA helicase BLM (Homo sapiens, UniProt P54132)
Experiment: Displacement of TAMRA-labeled oligonucleotide from BLM (unknown origin)
Conditions: not given

T1 sequence (P54132 whole entry): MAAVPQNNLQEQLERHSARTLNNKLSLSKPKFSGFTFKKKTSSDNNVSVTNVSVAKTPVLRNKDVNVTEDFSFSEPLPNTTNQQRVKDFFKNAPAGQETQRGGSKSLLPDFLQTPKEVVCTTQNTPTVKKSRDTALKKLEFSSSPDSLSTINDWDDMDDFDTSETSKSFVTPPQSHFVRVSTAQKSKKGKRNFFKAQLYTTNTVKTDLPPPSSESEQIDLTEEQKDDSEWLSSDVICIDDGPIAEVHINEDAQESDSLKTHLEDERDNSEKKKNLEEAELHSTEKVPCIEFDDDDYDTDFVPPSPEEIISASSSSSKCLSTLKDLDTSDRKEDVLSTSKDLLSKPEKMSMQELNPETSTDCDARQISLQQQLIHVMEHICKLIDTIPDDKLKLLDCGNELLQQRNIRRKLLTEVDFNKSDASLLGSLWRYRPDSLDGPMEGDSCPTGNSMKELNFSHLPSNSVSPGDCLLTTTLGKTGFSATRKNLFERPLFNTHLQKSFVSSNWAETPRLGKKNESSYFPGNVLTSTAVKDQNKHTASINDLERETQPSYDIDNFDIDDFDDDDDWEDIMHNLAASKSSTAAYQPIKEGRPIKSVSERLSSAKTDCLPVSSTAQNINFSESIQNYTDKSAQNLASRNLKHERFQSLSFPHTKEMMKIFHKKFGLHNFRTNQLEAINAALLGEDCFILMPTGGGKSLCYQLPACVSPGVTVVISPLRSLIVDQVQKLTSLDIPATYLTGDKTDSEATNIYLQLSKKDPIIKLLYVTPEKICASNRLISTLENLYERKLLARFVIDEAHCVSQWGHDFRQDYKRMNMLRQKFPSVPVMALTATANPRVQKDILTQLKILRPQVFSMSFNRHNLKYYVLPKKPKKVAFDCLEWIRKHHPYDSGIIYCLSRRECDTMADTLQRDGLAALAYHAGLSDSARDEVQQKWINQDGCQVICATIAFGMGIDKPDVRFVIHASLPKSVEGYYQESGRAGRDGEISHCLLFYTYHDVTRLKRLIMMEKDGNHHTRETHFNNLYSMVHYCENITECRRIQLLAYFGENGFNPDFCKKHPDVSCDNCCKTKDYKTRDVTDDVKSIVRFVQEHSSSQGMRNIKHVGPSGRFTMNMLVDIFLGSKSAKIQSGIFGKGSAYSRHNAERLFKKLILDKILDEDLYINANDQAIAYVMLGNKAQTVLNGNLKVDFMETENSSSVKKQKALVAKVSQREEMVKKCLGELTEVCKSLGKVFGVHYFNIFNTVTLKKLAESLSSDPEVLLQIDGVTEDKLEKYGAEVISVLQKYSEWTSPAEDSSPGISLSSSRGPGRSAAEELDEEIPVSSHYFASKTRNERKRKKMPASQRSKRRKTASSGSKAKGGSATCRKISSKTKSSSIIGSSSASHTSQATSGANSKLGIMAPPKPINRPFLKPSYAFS

SMILES	inhibition
N#Cc1cc(NC(=O)Nc2nnc(-c3ccncc3)s2)ccc1-c1cn[nH]c1	Active

Species: Homo sapiens
Experiment: Selectivity ratio of IC50 for WRN (unknown origin) to IC50 for BLM (unknown origin)
Conditions: not given

SMILES	Ratio IC50
N#Cc1cc(NC(=O)Nc2nnc(-c3ccncc3)s2)ccc1Br	10
O=C(Nc1ccc(Cl)c(Cl)c1)Nc1nnc(-c2ccncc2)s1	2.4
N#Cc1cc(NC(=O)Nc2nnc(-c3ccncc3)s2)ccc1-c1cn[nH]c1	6.5
N#Cc1cc(NC(=O)Nc2nnc(-c3ccncc3)s2)ccc1F	7.3
O=C(Nc1ccc(Br)c(Br)c1)Nc1nnc(-c2ccncc2)s1	1.4
N#Cc1cc(NC(=O)Nc2nnc(-c3ccncc3)s2)ccc1Cl	16

Biological target: T1, RecQ-like DNA helicase BLM
Experiment: Inhibition of BLM (unknown origin) binding to single-stranded DNA by fluorescence polarization analysis
Conditions: not given

SMILES	inhibition
N#Cc1cc(NC(=O)Nc2nnc(-c3ccncc3)s2)ccc1-c1cn[nH]c1	Dose-dependent effect

System: Liver
Experiment: Half life in mouse liver microsomes in presence of NADPH
Assay type: ADME, Microsome
Conditions: not given

SMILES	t1/2 [h]
N#Cc1cc(NC(=O)Nc2nnc(-c3ccncc3)s2)ccc1-c1cn[nH]c1	> 1.33
O=C(Nc1ccc(F)c(C(F)(F)F)c1)Nc1nnc(-c2ccncc2)s1	> 1.33

Biological target: T1, RecQ-like DNA helicase BLM
Experiment: Inhibition of BLM in human PSNF5 cells assessed as increase of sister chromatid exchange at 1 to 5 uM
Assay type: cell-based
Conditions: not given
In short: (§1)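 Used an isogenic pair of cell lines derived from GM08505 Bloom syndrome cells: PSNF5 (expresses BLM) and PSNG13 (lacks BLM). Cells were treated across a dose range and sister chromatid exchange frequency was scored.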

SMILES	inhibition
N#Cc1cc(NC(=O)Nc2nnc(-c3ccncc3)s2)ccc1-c1cn[nH]c1	Dose-dependent effect

Biological target: T1, RecQ-like DNA helicase BLM
Experiment: Non-competitive inhibition of BLM (unknown origin) using ATP by Lineweaver-Burk double reciprocal plot analysis
Conditions: not given

SMILES	inhibition
N#Cc1cc(NC(=O)Nc2nnc(-c3ccncc3)s2)ccc1-c1cn[nH]c1	Active

System: not listed separately
Experiment: Metabolic stability of the compound in mouse plasma assessed as compound remaining after 5 hrs
Assay type: ADME, cell-free
Conditions: read-out: Stability

SMILES	remaining at 5 h [%]
N#Cc1cc(NC(=O)Nc2nnc(-c3ccncc3)s2)ccc1-c1cn[nH]c1	100
O=C(Nc1ccc(F)c(C(F)(F)F)c1)Nc1nnc(-c2ccncc2)s1	100

Biological target: T1, RecQ-like DNA helicase BLM
Experiment: Inhibition of BLM (unknown origin) by gel-based DNA unwinding assay
Conditions: not given

SMILES	IC50
O=C(Nc1ccc(Cl)c(Cl)c1)N1CCN(c2ccncc2)CC1	Not Active
CN(C(=O)Nc1ccc2ccccc2c1)c1nnc(-c2ccncc2)s1	Not Active
O=C(Nc1ccc(Cl)c(Cl)c1)N1CCC(c2ccncc2)C1 (stereo not given)	Not Active
O=C(Nc1ccc(Cl)c(Cl)c1)Nc1ncc(-c2ccncc2)s1	Not Active
O=S(=O)(Cc1ccc(Cl)c(Cl)c1)Nc1nnc(-c2ccncc2)s1	Not Active
O=C(Nc1ccc(Cl)c(Cl)c1)Nc1nnc(C2CCCCC2)s1	Not Active
O=C(Cc1ccc2ccccc2c1)Nc1nnc(-c2ccncc2)s1	Not Active
CN1CCN(c2nnc(NC(=O)Nc3ccc(Cl)c(Cl)c3)s2)CC1	Not Active
O=C(Nc1ccc(Cl)c(Cl)c1)Nc1nnc(-c2ccccn2)s1	Not Active
O=C(Nc1ccc(Cl)c(Cl)c1)Nc1cc(-c2ccncc2)n[nH]1	Not Active
O=C(Nc1ccc(Cl)c(Cl)c1)NC1CCN(c2ccncc2)CC1	Not Active
O=C(Nc1ccc(Cl)c(Cl)c1)Nc1ccnc(-c2ccncc2)n1	Not Active
O=C(Nc1ccccc1)Nc1nnc(-c2ccncc2)s1	Not Active
O=C(Nc1ccc(Cl)c(Cl)c1)Nc1nnc(NC2CCNCC2)s1	Not Active
N#C/N=C(/Nc1ccc(F)c(C(F)(F)F)c1)Nc1nnc(-c2ccncc2)s1	Not Active
O=C(Nc1ccc(Cl)c(Cl)c1)Nc1ccc(-c2ccncc2)s1	Not Active
O=C(Nc1ccc(Cl)c(Cl)c1)Nc1nnc(-c2ccccc2)s1	Not Active
O=C(Nc1ccc(Cl)c(Cl)c1)Nc1nnc(-c2ccncc2)o1	Not Active
O=C(Nc1ccc(Cl)c(Cl)c1)Nc1nnc(N2CCNCC2)s1	Not Active
O=C(Nc1nnc(-c2ccncc2)s1)Oc1ccc2ccccc2c1	Not Active

Same assay, conditions: read-out: IC50

SMILES	IC50 [µM]
N#Cc1ccc(NC(=O)Nc2nnc(-c3ccncc3)s2)cc1Br	0.91
N#Cc1cc(NC(=O)Nc2nnc(-c3ccncc3)s2)ccc1-c1ccc[nH]1	1.8
Cc1cc(NC(=O)Nc2nnc(-c3ccncc3)s2)ccc1Cl	7.9
Cc1cc(NC(=O)Nc2nnc(-c3ccncc3)s2)ccc1F	15.8
O=C(Nc1ccc(-c2cn[nH]c2)c(C(F)(F)F)c1)Nc1nnc(-c2ccncc2)s1	14.2
Cc1cc(NC(=O)Nc2nnc(-c3ccncc3)s2)ccc1-c1cn[nH]c1	16.8
N#Cc1ccc(NC(=O)Nc2nnc(-c3ccncc3)s2)cc1Cl	1.6
O=C(Nc1ccc(F)c(F)c1)Nc1nnc(-c2ccncc2)s1	8.9
N#Cc1cc(NC(=O)Nc2nnc(-c3ccncc3)s2)ccc1Br	0.11
N#Cc1ccc(NC(=O)Nc2nnc(-c3ccncc3)s2)cc1C(F)(F)F	5.6
N#Cc1ccc(NC(=O)Nc2nnc(-c3ccncc3)s2)cc1	7.9
Cc1cc(NC(=O)Nc2nnc(-c3ccncc3)s2)ccc1Br	13.4
Cc1cc(NC(=O)Nc2nnc(-c3ccncc3)s2)ccc1C#N	3.2
Nc1cc(NC(=O)Nc2nnc(-c3ccncc3)s2)ccc1Cl	11.2
NC(=Nc1ccc(Cl)c(Cl)c1)Nc1nnc(-c2ccncc2)s1	14.1
O=C(Nc1ccc(Cl)c(Cl)c1)Nc1nnc(-c2ccncc2)s1	1.4
N#Cc1cc(NC(=O)Nc2nnc(-c3ccncc3)s2)ccc1-c1cn[nH]c1	1.1
N#Cc1cc(NC(=O)Nc2nnc(-c3ccncc3)s2)ccc1F	0.3

SMILES	IC50 [µM]
O=c1c(Nc2ccc(Cl)c(Cl)c2)c(Nc2nnc(-c3ccncc3)s2)c1=O	4.3
O=C(Nc1ccc(Br)c(Br)c1)Nc1nnc(-c2ccncc2)s1	2.1
O=C(Nc1ccc(Cl)cc1)Nc1nnc(-c2ccncc2)s1	40
S=C(Nc1ccc(Cl)c(Cl)c1)Nc1nnc(-c2ccncc2)s1	4
O=C(Nc1ccc(Cl)c(C(F)(F)F)c1)Nc1nnc(-c2ccncc2)s1	7.1
N#Cc1cc(NC(=O)Nc2nnc(-c3ccncc3)s2)ccc1Cl	0.1
O=C(Nc1ccc(Cl)c(Cl)c1)Nc1cccc(-c2ccncc2)n1	4
O=C(Nc1ccc(Br)cc1)Nc1nnc(-c2ccncc2)s1	12.6
O=C(Nc1ccc(F)cc1)Nc1nnc(-c2ccncc2)s1	14.1
N#Cc1cccc(NC(=O)Nc2nnc(-c3ccncc3)s2)c1	8.9
Nc1ccc(NC(=O)Nc2nnc(-c3ccncc3)s2)cc1C(F)(F)F	40
O=C(Nc1ccc(-n2cncn2)c(F)c1)Nc1nnc(-c2ccncc2)s1	14.1
O=C(Nc1ccc(-n2cncn2)c(C(F)(F)F)c1)Nc1nnc(-c2ccncc2)s1	36
O=C(Nc1ccc(Cl)c(Cl)c1)Nc1nnc(-c2cccnc2)s1	3.5
O=C(Nc1ccc(Cl)c(Cl)c1)Nc1nc(-c2ccncc2)cs1	28.1
O=C(Nc1ccc(Cl)c([N+](=O)[O-])c1)Nc1nnc(-c2ccncc2)s1	1.3
Nc1ccc(-c2nnc(NC(=O)Nc3ccc(Cl)c(Cl)c3)s2)cc1	49
O=C(Nc1ccc(-n2ccnc2)c(F)c1)Nc1nnc(-c2ccncc2)s1	10

Biological target: T2, ATP-dependent DNA helicase Q1 (Homo sapiens, UniProt P46063)
T2 sequence (P46063 whole entry): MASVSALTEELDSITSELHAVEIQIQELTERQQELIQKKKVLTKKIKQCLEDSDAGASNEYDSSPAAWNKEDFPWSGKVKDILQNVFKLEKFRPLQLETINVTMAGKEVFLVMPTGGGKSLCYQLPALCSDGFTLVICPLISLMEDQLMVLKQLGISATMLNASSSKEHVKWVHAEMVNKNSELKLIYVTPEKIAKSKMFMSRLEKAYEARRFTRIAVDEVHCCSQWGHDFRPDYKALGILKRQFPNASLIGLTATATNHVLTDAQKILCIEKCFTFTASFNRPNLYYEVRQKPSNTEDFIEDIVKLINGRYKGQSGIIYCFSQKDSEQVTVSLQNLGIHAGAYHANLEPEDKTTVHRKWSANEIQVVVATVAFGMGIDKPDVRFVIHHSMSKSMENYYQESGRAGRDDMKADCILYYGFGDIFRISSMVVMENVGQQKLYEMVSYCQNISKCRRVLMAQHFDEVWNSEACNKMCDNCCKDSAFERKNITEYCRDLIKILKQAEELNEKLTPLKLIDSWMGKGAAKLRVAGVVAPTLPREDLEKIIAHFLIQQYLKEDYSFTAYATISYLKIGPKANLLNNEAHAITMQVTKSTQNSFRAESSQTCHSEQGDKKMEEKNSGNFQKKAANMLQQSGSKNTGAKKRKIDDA
Experiment: Inhibition of RECQ1 (unknown origin) by gel-based DNA unwinding assay
Conditions: not given

SMILES	IC50 [µM]
N#Cc1cc(NC(=O)Nc2nnc(-c3ccncc3)s2)ccc1Br	> 50
O=C(Nc1ccc(Cl)c(Cl)c1)Nc1nnc(-c2ccncc2)s1	> 50
N#Cc1cc(NC(=O)Nc2nnc(-c3ccncc3)s2)ccc1-c1cn[nH]c1	> 50
N#Cc1cc(NC(=O)Nc2nnc(-c3ccncc3)s2)ccc1F	> 50
O=C(Nc1ccc(F)c(C(F)(F)F)c1)Nc1nnc(-c2ccncc2)s1	> 50

Species: Homo sapiens
Experiment: Increase of sister chromatid exchange in human BLM-deficient PSNG13 cells at 1 to 5 uM
Assay type: functional
Conditions: not given
In short: as §1

SMILES	Activity
N#Cc1cc(NC(=O)Nc2nnc(-c3ccncc3)s2)ccc1-c1cn[nH]c1	inactive
